Measured values: ChEMBL document CHEMBL3102805, “Truncated Orexin Peptides: Structure-Activity Relationship Studies” (ACS Med Chem Lett, 2013)
Where a SMILES comes first, the peptide text is derived from it.

Columns and labels:
[1] = species on record: Homo sapiens; assay: Selectivity ratio of EC50 for human OX2 receptor to EC50 for human OX1 receptor
[2] = molecular target: T1, Orexin receptor type 2 (Homo sapiens, UniProt O43614); assay: Agonist activity at human OX2 receptor overexpressed in CHO-RD-HGA16 cells assessed as calcium mobilization after 15 mins by fluorescence assay; format: functional, cell-based
T1 sequence (O43614 whole entry): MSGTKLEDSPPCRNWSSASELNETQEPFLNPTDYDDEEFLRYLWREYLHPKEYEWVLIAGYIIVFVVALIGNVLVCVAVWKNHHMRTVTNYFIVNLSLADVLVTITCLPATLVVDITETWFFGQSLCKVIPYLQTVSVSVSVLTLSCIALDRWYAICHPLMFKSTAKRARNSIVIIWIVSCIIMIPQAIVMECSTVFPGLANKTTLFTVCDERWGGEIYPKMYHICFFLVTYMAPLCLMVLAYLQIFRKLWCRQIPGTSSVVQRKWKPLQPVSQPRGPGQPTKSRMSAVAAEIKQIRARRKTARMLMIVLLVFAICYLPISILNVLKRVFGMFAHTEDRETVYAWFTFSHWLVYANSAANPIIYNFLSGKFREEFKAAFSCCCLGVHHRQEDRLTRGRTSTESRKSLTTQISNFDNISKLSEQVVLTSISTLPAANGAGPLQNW

[3] = molecular target: T2, Orexin/Hypocretin receptor type 1 (Homo sapiens, UniProt O43613); assay: Agonist activity at human OX1 receptor overexpressed in CHO-RD-HGA16 cells assessed as calcium mobilization after 15 mins by fluorescence assay; format: functional, cell-based
T2 sequence (O43613 whole entry): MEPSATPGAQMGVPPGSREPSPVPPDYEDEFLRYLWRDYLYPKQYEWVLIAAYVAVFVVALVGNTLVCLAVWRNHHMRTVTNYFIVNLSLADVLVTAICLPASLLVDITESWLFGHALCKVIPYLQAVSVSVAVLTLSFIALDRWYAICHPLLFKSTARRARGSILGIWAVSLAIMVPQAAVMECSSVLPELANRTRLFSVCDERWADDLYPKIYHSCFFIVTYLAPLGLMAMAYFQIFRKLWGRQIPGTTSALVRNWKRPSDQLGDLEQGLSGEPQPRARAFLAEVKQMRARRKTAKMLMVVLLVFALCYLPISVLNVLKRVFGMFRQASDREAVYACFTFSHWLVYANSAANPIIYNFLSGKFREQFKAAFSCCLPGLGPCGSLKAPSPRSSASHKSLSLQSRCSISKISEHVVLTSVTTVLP
Method in brief: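 EC50 from 8-point half-log concentration-response curves. Values are means of at least three independent experiments in duplicate, with SEM, or means of two independent duplicate experiments.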

SMILES	Ratio EC50 [1]	EC50 [2]	EC50 [3]
CC[C@H](C)[C@H](NC(=O)CNC(=O)[C@H](C)NC(=O)[C@H](C)NC(=O)[C@@H](Cc1cnc[nH]1)NC(=O)[C@H](CC(N)=O)NC(=O)CNC(=O)[C@H](C)NC(=O)CNC(=O)[C@H](Cc1cnc[nH]1)NC(=O)[C@H](CC(C)C)NC(=O)[C@H](CC(C)C)NC(=O)[C@H](CCC(=O)O)NC(=O)[C@@H](N)Cc1ccc(O)cc1)C(=O)N[C@@H](CC(C)C)C(=O)N[C@H](C(=O)N[C@@H](CC(C)C)C(N)=O)[C@@H](C)O	0.3	1760 nM	5700 nM
CC[C@H](C)[C@H](NC(=O)CNC(=O)[C@H](C)NC(=O)[C@@H](C)NC(=O)[C@H](Cc1cnc[nH]1)NC(=O)[C@H](CC(N)=O)NC(=O)CNC(=O)[C@H](C)NC(=O)CNC(=O)[C@H](Cc1cnc[nH]1)NC(=O)[C@H](CC(C)C)NC(=O)[C@H](CC(C)C)NC(=O)[C@H](CCC(=O)O)NC(=O)[C@@H](N)Cc1ccc(O)cc1)C(=O)N[C@@H](CC(C)C)C(=O)N[C@H](C(=O)N[C@@H](CC(C)C)C(N)=O)[C@@H](C)O	0.7	1250 nM	1900 nM
CC[C@H](C)[C@H](NC(=O)CNC(=O)[C@H](C)NC(=O)[C@H](C)NC(=O)[C@H](Cc1cnc[nH]1)NC(=O)[C@H](CC(N)=O)NC(=O)CNC(=O)[C@H](C)NC(=O)CNC(=O)[C@H](Cc1cnc[nH]1)NC(=O)[C@H](CC(C)C)NC(=O)[C@H](CC(C)C)NC(=O)[C@H](CCC(=O)O)NC(=O)[C@H](N)Cc1ccc(O)cc1)C(=O)N[C@@H](CC(C)C)C(=O)N[C@H](C(=O)N[C@@H](CC(C)C)C(N)=O)[C@@H](C)O	2.4	3220 nM	1360 nM
CC[C@H](C)[C@H](NC(=O)CNC(=O)[C@H](C)NC(=O)[C@H](C)NC(=O)[C@H](Cc1cnc[nH]1)NC(=O)[C@H](CC(N)=O)NC(=O)CNC(=O)[C@H](C)NC(=O)CNC(=O)[C@H](Cc1cnc[nH]1)NC(=O)[C@H](CC(C)C)NC(=O)[C@H](CC(C)C)NC(=O)[C@@H](CCC(=O)O)NC(=O)[C@@H](N)Cc1ccc(O)cc1)C(=O)N[C@@H](CC(C)C)C(=O)N[C@H](C(=O)N[C@@H](CC(C)C)C(N)=O)[C@@H](C)O	2.9	2140 nM	739 nM
CC[C@H](C)[C@H](NC(=O)CNC(=O)[C@H](C)NC(=O)[C@H](C)NC(=O)[C@H](Cc1cnc[nH]1)NC(=O)[C@H](CC(N)=O)NC(=O)CNC(=O)[C@H](C)NC(=O)CNC(=O)[C@H](Cc1cnc[nH]1)NC(=O)[C@H](CC(C)C)NC(=O)[C@@H](CC(C)C)NC(=O)[C@H](CCC(=O)O)NC(=O)[C@@H](N)Cc1ccc(O)cc1)C(=O)N[C@@H](CC(C)C)C(=O)N[C@H](C(=O)N[C@@H](CC(C)C)C(N)=O)[C@@H](C)O	0.5	263 nM	526 nM
CC[C@H](C)[C@H](NC(=O)CNC(=O)[C@H](C)NC(=O)[C@H](C)NC(=O)[C@H](Cc1cnc[nH]1)NC(=O)[C@H](CC(N)=O)NC(=O)CNC(=O)[C@H](C)NC(=O)CNC(=O)[C@H](Cc1cnc[nH]1)NC(=O)[C@@H](CC(C)C)NC(=O)[C@H](CC(C)C)NC(=O)[C@H](CCC(=O)O)NC(=O)[C@@H](N)Cc1ccc(O)cc1)C(=O)N[C@@H](CC(C)C)C(=O)N[C@H](C(=O)N[C@@H](CC(C)C)C(N)=O)[C@@H](C)O	0.3	156 nM	535 nM
CC[C@H](C)[C@H](NC(=O)CNC(=O)[C@H](C)NC(=O)[C@H](C)NC(=O)[C@H](Cc1cnc[nH]1)NC(=O)[C@H](CC(N)=O)NC(=O)CNC(=O)[C@H](C)NC(=O)CNC(=O)[C@@H](Cc1cnc[nH]1)NC(=O)[C@H](CC(C)C)NC(=O)[C@H](CC(C)C)NC(=O)[C@H](CCC(=O)O)NC(=O)[C@@H](N)Cc1ccc(O)cc1)C(=O)N[C@@H](CC(C)C)C(=O)N[C@H](C(=O)N[C@@H](CC(C)C)C(N)=O)[C@@H](C)O	0.4	610 nM	1560 nM
CC[C@H](C)[C@H](NC(=O)CNC(=O)[C@H](C)NC(=O)[C@H](C)NC(=O)[C@H](Cc1cnc[nH]1)NC(=O)[C@H](CC(N)=O)NC(=O)CNC(=O)[C@@H](C)NC(=O)CNC(=O)[C@H](Cc1cnc[nH]1)NC(=O)[C@H](CC(C)C)NC(=O)[C@H](CC(C)C)NC(=O)[C@H](CCC(=O)O)NC(=O)[C@@H](N)Cc1ccc(O)cc1)C(=O)N[C@@H](CC(C)C)C(=O)N[C@H](C(=O)N[C@@H](CC(C)C)C(N)=O)[C@@H](C)O	0.6	1920 nM	3070 nM
CC[C@H](C)[C@H](NC(=O)CNC(=O)[C@H](C)NC(=O)[C@H](C)NC(=O)[C@H](Cc1cnc[nH]1)NC(=O)[C@H](CC(N)=O)NC(=O)CNC(=O)[C@H](C)NC(=O)CNC(=O)[C@H](Cc1cnc[nH]1)NC(=O)[C@H](CC(C)C)NC(=O)[C@H](CC(C)C)NC(=O)[C@H](CCC(=O)O)NC(=O)[C@@H](N)Cc1ccc(O)cc1)C(=O)N[C@@H](CC(C)C)C(=O)N[C@H](C(=O)N[C@@H](CC(C)C)C(N)=O)[C@@H](C)O	–	187 nM	8.29 nM
CC[C@H](C)[C@H](NC(=O)CNC(=O)[C@H](C)NC(=O)[C@H](C)NC(=O)[C@H](Cc1c[nH]cn1)NC(=O)[C@H](CC(N)=O)NC(=O)CNC(=O)[C@H](C)NC(=O)CNC(=O)[C@H](Cc1c[nH]cn1)NC(=O)[C@H](CC(C)C)NC(=O)[C@H](CC(C)C)NC(=O)[C@H](CCC(=O)O)NC(=O)[C@@H](N)Cc1ccc(O)cc1)C(=O)N[C@@H](CC(C)C)C(=O)N[C@H](C(=O)N[C@@H](CC(C)C)C(N)=O)[C@@H](C)O	23	–	–
CC[C@H](C)[C@H](NC(=O)CNC(=O)[C@H](C)NC(=O)[C@H](C)NC(=O)[C@H](Cc1cnc[nH]1)NC(=O)[C@H](CC(N)=O)NC(=O)CNC(=O)[C@H](C)NC(=O)CNC(=O)[C@H](Cc1cnc[nH]1)NC(=O)[C@H](CC(C)C)NC(=O)[C@H](CC(C)C)NC(=O)[C@H](CCC(=O)O)NC(=O)[C@H](C)N)C(=O)N[C@@H](CC(C)C)C(=O)N[C@H](C(=O)N[C@@H](CC(C)C)C(N)=O)[C@@H](C)O (H-AELLHGAGNHAAGILTL-NH2)	2.5	4820 nM	1910 nM
CC[C@H](C)[C@H](NC(=O)CNC(=O)[C@H](C)NC(=O)[C@H](C)NC(=O)[C@H](Cc1c[nH]cn1)NC(=O)[C@H](CC(N)=O)NC(=O)CNC(=O)[C@H](C)NC(=O)CNC(=O)[C@H](Cc1c[nH]cn1)NC(=O)[C@H](CC(C)C)NC(=O)[C@@H](N)CC(C)C)C(=O)N[C@@H](CC(C)C)C(=O)N[C@H](C(=O)N[C@@H](CC(C)C)C(N)=O)[C@@H](C)O (H-LLHGAGNHAAGILTL-NH2)	0.7	947 nM	1380 nM
CC[C@H](C)[C@H](NC(=O)CNC(=O)[C@H](C)NC(=O)[C@H](C)NC(=O)[C@H](Cc1cnc[nH]1)NC(=O)[C@H](CC(N)=O)NC(=O)CNC(=O)[C@H](C)NC(=O)CNC(=O)[C@H](Cc1cnc[nH]1)NC(=O)[C@H](CC(C)C)NC(=O)[C@H](CC(C)C)NC(=O)[C@H](CCC(=O)O)NC(=O)[C@@H]1CCCN1)C(=O)N[C@@H](CC(C)C)C(=O)N[C@H](C(=O)N[C@@H](CC(C)C)C(N)=O)[C@@H](C)O (H-PELLHGAGNHAAGILTL-NH2)	2.4	3250 nM	1370 nM
CC[C@H](C)[C@H](NC(=O)CNC(=O)[C@H](C)NC(=O)[C@H](C)NC(=O)[C@H](Cc1cnc[nH]1)NC(=O)[C@H](CC(N)=O)NC(=O)CNC(=O)[C@H](C)NC(=O)CNC(=O)[C@H](Cc1cnc[nH]1)NC(=O)[C@H](CC(C)C)NC(=O)[C@H](CC(C)C)NC(=O)[C@H](CCC(=O)O)NC(=O)[C@H](Cc1ccc(O)cc1)NC(=O)[C@H](CC(C)C)NC(=O)[C@@H](N)CCCNC(=N)N)C(=O)N[C@@H](CC(C)C)C(=O)N[C@H](C(=O)N[C@@H](CC(C)C)C(N)=O)[C@@H](C)O (H-RLYELLHGAGNHAAGILTL-NH2)	–	976 nM	64 nM
CC[C@H](C)[C@H](NC(=O)CNC(=O)[C@H](C)NC(=O)[C@H](C)NC(=O)[C@H](Cc1c[nH]cn1)NC(=O)[C@H](CC(N)=O)NC(=O)CNC(=O)[C@H](C)NC(=O)CNC(=O)[C@H](Cc1c[nH]cn1)NC(=O)[C@H](CC(C)C)NC(=O)[C@H](CC(C)C)NC(=O)[C@H](CCC(=O)O)NC(=O)[C@H](Cc1ccc(O)cc1)NC(=O)[C@H](CC(C)C)NC(=O)[C@@H](N)CCCN=C(N)N)C(=O)N[C@@H](CC(C)C)C(=O)N[C@H](C(=O)N[C@@H](CC(C)C)C(N)=O)[C@@H](C)O (H-RLYELLHGAGNHAAGILTL-NH2)	15	–	–
